Laboratory results taken from PMC4377293 (The Biochemical journal, 2015).
“And” between values parts separate entries of the source, which are not always exact repeats. Equal values may be shown once.

Key:
human PRODH2 157–515 [1] = target: T1, human PRODH2 157–515 (Homo sapiens, UniProt Q9UF12); assay: Steady-state kinetic analysis with the o-AB assay; type: biochemical; settings: for reaction as substrate: tested at 500 mM
T1 sequence (Q9UF12 81-439 limits assumed): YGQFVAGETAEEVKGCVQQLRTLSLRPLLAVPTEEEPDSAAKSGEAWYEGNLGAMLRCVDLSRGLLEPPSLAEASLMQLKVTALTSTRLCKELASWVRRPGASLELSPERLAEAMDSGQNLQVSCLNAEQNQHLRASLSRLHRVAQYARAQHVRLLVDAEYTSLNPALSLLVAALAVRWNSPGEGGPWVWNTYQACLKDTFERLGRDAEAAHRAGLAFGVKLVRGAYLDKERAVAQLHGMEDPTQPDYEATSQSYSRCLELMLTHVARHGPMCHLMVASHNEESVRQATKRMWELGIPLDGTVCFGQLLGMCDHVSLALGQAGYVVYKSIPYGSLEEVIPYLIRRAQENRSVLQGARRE

[2] = target: T2, human PRODH2 157–515 (HYPDH) (Homo sapiens, UniProt Q9UF12); assay: Inhibition studies, standard o-AB assay; type: biochemical; settings: 600 mM Hyp; for inhibition of HYPDH activity: up to 5 mM; for IC50: 5 min preincubation, compound up to 5 mM
T2 sequence (Q9UF12 81-439 limits assumed): T1 sequence (Q9UF12 81-439 limits assumed)
Outline: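 Purified PRODH2 157–515 at 200 nM in 50 mM HEPES pH 7.5 with 4 mM o-AB and 200 μM CoQ1 as electron acceptor, 25°C. Test compound (up to 5 mM) was preincubated with enzyme for 5 min, then 600 mM Hyp was added. Product–o-AB adduct was followed at 443 nm. Percent activity versus concentration was fit assuming single-site binding to give IC50. Stocks were aqueous, except one in DMSO (3% final).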

human PRODH2 157–515 [3] = target: T1, human PRODH2 157–515; assay: Steady-state kinetics with ubiquinone analogues as electron acceptors; type: biochemical; settings: for ability to support Hyp turnover as electron acceptor: Triton X-100 included with CoQ4
human PRODH2 157–515 [4] = target: T1, human PRODH2 157–515; assay: Anaerobic titration with Hyp; type: binding; settings: Kd from anaerobic titration versus Km from o-AB assay
human PRODH2 157–515 [5] = target: T1, human PRODH2 157–515; assay: Sulfite reactivity; type: binding
Outline: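 The flavin spectrum was recorded until absorbance stabilised, and ΔA455 was fit hyperbolically for Kd. For adduct reversibility, a proline-analogue inhibitor (1–5 mM final) was added and incubated for 30 min before the spectrum was re-acquired.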

human PRODH1 = settings: read-out: Kd for sulfite binding; ref [34], [45]; cited from earlier work
E. coli PutA = settings: ref [43], [45]; cited from earlier work
[6] = target: Helicobacter hepaticus PutA; settings: read-out: Kd for sulfite binding; ref [34], [45]; cited from earlier work
[7] = test system: PRODH homologue of Saccharomyces cerevisiae; settings: ref [43], [45]; cited from earlier work

O=C(O)[C@H]1C[C@@H](O)CN1 (relative stereo) [cis-4-OH-D-proline]
reaction as substrate (human PRODH2 157–515 [1]; 200 μM CoQ1): does not react | inhibition of HYPDH activity [2]: did not cause inhibition

O=C(O)c1cc(O)[nH]n1 [5-OH-1H-pyrazole-3-COOH]
IC50 [2]: 2.9 ± 0.1 mM

O=C(O)[C@@H]1CC[C@@H](O)C1 [(1R, 3R) 3-OH-cyclopentane carboxylic acid]
IC50 [2]: 2.1 ± 0.1 mM

O=C(O)[C@H]1CC[C@@H](O)C1 [(1S, 3R) 3-OH-cyclopentane carboxylic acid]
inhibition of HYPDH activity [2]: did not cause inhibition | inhibition of HYPDH activity ([2]; listed as (1S, 3R) 3-OH-cyclopentane-COOH): did not inhibit

COC1=C(OC)C(=O)C(CC=C(C)C)=C(C)C1=O [CoQ1, Coenzyme Q1]
kcat (human PRODH2 157–515 [3]; 0–400 μM ubiquinone analogue, 600 mM Hyp, 50 mM HEPES pH 7.5): 0.19 ± 0.01 s⁻¹ | Km (human PRODH2 157–515 [3]; 0–400 μM ubiquinone analogue, 600 mM Hyp, 50 mM HEPES pH 7.5, 4 mM o-AB, 200 nM PRODH2 157–515): 124 ± 19 µM | ability to support Hyp turnover as electron acceptor (human PRODH2 157–515 [3]; 600 mM Hyp): support Hyp turnover

COC1=C(OC)C(=O)C(C/C=C(\C)CCC=C(C)C)=C(C)C1=O [CoQ2]
ability to support Hyp turnover as electron acceptor (human PRODH2 157–515 [3]; 600 mM Hyp): inability to use

COC1=C(OC)C(=O)C(C/C=C(\C)CC/C=C(\C)CC/C=C(\C)CCC=C(C)C)=C(C)C1=O [CoQ4]
ability to support Hyp turnover as electron acceptor (human PRODH2 157–515 [3]; 600 mM Hyp): inability to use

CC1=C(C)C(=O)C(C)=C(C)C1=O [Duroquinone]
ability to support Hyp turnover as electron acceptor (human PRODH2 157–515 [3]; 600 mM Hyp): support Hyp turnover

O=C(O)[C@@H]1C[C@@H](O)CN1 [Hyp, trans-4-hydroxy-L-proline]
fold lower Kd than Km (human PRODH2 157–515 [4]): ~ 1600 fold and 1600 fold | fold difference in kcat/Km (specificity constant), Hyp over Pro (human PRODH2 157–515 [1]; 200 μM CoQ1): 12 fold and ~ 12 fold | fold lower kcat with O2 than with CoQ1 as electron acceptor (human PRODH2 157–515 [1]; air saturated buffer versus 200 μM CoQ1): ~ 100 fold

CC1=CC(=O)c2ccccc2C1=O [Menadione]
Ki (human PRODH2 157–515 [3]): 0.306 ± 0.034 mM | ability to support Hyp turnover as electron acceptor (human PRODH2 157–515 [3]; 600 mM Hyp): support Hyp turnover

O=C(O)[C@@H]1CCCN1 [Pro, L-proline]
saturation of PRODH2 by substrate (human PRODH2 157–515 [1]; up to 750 mM Pro, 200 μM CoQ1): unable to saturate

O=C(O)C1CCCO1 (stereo not shown) [THFA, tetrahydrofuroic acid]
IC50 [2]: 1.5 ± 0.1 mM | reversal of the sulfite adduct (flavin spectrum) (human PRODH2 157–515 [5]; 1–5 mM THFA added, 30 min incubation): returned the flavin spectrum to the oxidized state

O=S([O-])[O-].[Na+].[Na+] [sulfite, sodium sulfite]
Kd (human PRODH1): 10.4 mM | sulfite binding (E. coli PutA): do not bind | Kd [6]: 0.4 mM | time for the spectrum to reach equilibrium (adduct formation) (human PRODH2 157–515 [5]; aerobic, 25 °C): ~ 6 h | Kd (human PRODH2 157–515 [5]; read-out: Kd for sulfite binding, 50 μM PRODH2 157–515, 50 mM potassium phosphate pH 7.6, 25 °C, 6 h equilibration): 0.064 ± 0.0077 mM | sulfite binding [7]: do not bind

O=C(O)C1CC(O)CN1 [trans-4-OH-D-proline]
reaction as substrate (human PRODH2 157–515 [1]; 200 μM CoQ1): does not react | inhibition of HYPDH activity [2]: did not cause inhibition
